Experimental data: ChEMBL document CHEMBL1828503, “Design, synthesis and docking studies of quinoline-oxazolidinone hybrid molecules and their antitubercular properties” (2011)
In brackets after ≈: the same amount, converted by molar mass.

Columns and labels:
Assay type in all cases: functional
[1] = test system: Staphylococcus aureus; test: Antimicrobial activity against Staphylococcus aureus ATCC 25923 after 18 to 48 hrs by serial dilution method
[2] = test system: Streptococcus pyogenes; test: Antimicrobial activity against Streptococcus pyogenes clinical isolate after 18 to 48 hrs by serial dilution method
[3] = test system: Pseudomonas aeruginosa; test: Antimicrobial activity against Pseudomonas aeruginosa ATCC 27853 after 18 to 48 hrs by serial dilution method
[4] = test system: Klebsiella pneumoniae; test: Antimicrobial activity against Klebsiella pneumoniae clinical isolate after 18 to 48 hrs by serial dilution method
[5] = test system: Escherichia coli; test: Antimicrobial activity against Escherichia coli ATCC 25922 after 18 to 48 hrs by serial dilution method
[6] = test system: Mycobacterium tuberculosis; test: Antimicrobial activity against Mycobacterium tuberculosis H37Rv ATCC 27294 after 7 days by resazurin assay; conditions: H37Rv ATCC 27294, 168 h
How it was run: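 M. tuberculosis H37Rv ATCC 27294 culture diluted into fresh medium in 96-well microtitre plates. Compounds were taken from 2 mg/mL stocks in DMF, with DMF-only control tubes and rifampicin and isoniazid as references. Plates were incubated 37 °C for 7 days, then 0.01% aqueous resazurin was added and read after 1 h at 37 °C. MIC is the lowest concentration preventing the blue-to-pink change.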

[7] = test system: Mycolicibacterium smegmatis; test: Antimicrobial activity against Mycobacterium smegmatis ATCC 19420 after 7 days by resazurin assay; conditions: ATCC 19420, 168 h
How it was run: (§1)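 Resazurin microplate assay. Culture added to fresh medium in 96-well plates. Compound stocks 2 mg/mL in DMF. DMF-only controls, with rifampicin and isoniazid as references. Incubated 7 days at 37 °C, then 0.01% resazurin in water added. Blue-to-pink change read after 1 h at 37 °C. MIC taken as the lowest concentration preventing the colour change.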

[8] = test system: Mycolicibacterium fortuitum; test: Antimicrobial activity against Mycobacterium fortuitum ATCC 19542 after 7 days by resazurin assay; conditions: ATCC 19542, 168 h; how it was run: as §1
[9] = test system: Mycobacterium tuberculosis; test: Antimicrobial activity against Mycobacterium tuberculosis H37Rv ATCC 27294 assessed as growth inhibition after 7 days by resazurin assay

SMILES	MIC [1] [µg/mL]	MIC [2] [µg/mL]	MIC [3] [µg/mL]	MIC [4] [µg/mL]	MIC [5] [µg/mL]	MIC [6] [µg/mL]	MIC [7] [µg/mL]	MIC [8] [µg/mL]	growth inhibition (GI) [9] [%]
COc1ccc2nc(C)cc(N3CC(CNC(C)=O)OC3=O)c2c1 (stereo not given)	0.8 (≈ 2.43 µM)	0.2 (≈ 0.607 µM)	0.4 (≈ 1.21 µM)	0.1 (≈ 0.304 µM)	0.2 (≈ 0.607 µM)	0.625 (≈ 1.9 µM)	2.5 (≈ 7.59 µM)	10 (≈ 30.4 µM)	95
COc1ccc2nc(C)cc(N3CC(CNC(=O)C4CC4)OC3=O)c2c1 (stereo not given)	0.8 (≈ 2.25 µM)	0.4 (≈ 1.13 µM)	0.4 (≈ 1.13 µM)	1.6 (≈ 4.5 µM)	0.8 (≈ 2.25 µM)	1 (≈ 2.81 µM)	10 (≈ 28.1 µM)	10 (≈ 28.1 µM)	90
COc1ccc2nc(C)cc(N3CC(CNC(=O)C4CCC4)OC3=O)c2c1 (stereo not given)	1.6 (≈ 4.33 µM)	1.6 (≈ 4.33 µM)	3.12 (≈ 8.46 µM)	6.25 (≈ 16.9 µM)	1.6 (≈ 4.33 µM)	2.5 (≈ 6.77 µM)	100 (≈ 271 µM)	100 (≈ 271 µM)	85
COc1ccc2nc(C)cc(N3CC(CNC(=O)c4ccc(F)cc4)OC3=O)c2c1 (stereo not given)	0.8 (≈ 1.95 µM)	0.4 (≈ 0.977 µM)	0.4 (≈ 0.977 µM)	0.1 (≈ 0.244 µM)	0.2 (≈ 0.488 µM)	1 (≈ 2.44 µM)	10 (≈ 24.4 µM)	10 (≈ 24.4 µM)	90
COc1ccc2nc(C)cc(N3CC(CNC(=O)c4ccccc4F)OC3=O)c2c1 (stereo not given)	1.6 (≈ 3.91 µM)	3.12 (≈ 7.63 µM)	3.12 (≈ 7.63 µM)	6.25 (≈ 15.3 µM)	6.25 (≈ 15.3 µM)	1 (≈ 2.44 µM)	5 (≈ 12.2 µM)	10 (≈ 24.4 µM)	90
COc1ccc2nc(C)cc(N3CC(CNC(=O)c4ccccc4)OC3=O)c2c1 (stereo not given)	3.12 (≈ 7.98 µM)	3.12 (≈ 7.98 µM)	> 12.5	6.25 (≈ 16 µM)	> 12.5	100 (≈ 255 µM)	100 (≈ 255 µM)	100 (≈ 255 µM)	0
CCc1ccc(C(=O)NCC2CN(c3cc(C)nc4ccc(OC)cc34)C(=O)O2)cc1 (stereo not given)	1.6 (≈ 3.81 µM)	6.25 (≈ 14.9 µM)	> 12.5	1.6 (≈ 3.81 µM)	3.12 (≈ 7.45 µM)	100 (≈ 238 µM)	100 (≈ 238 µM)	100 (≈ 238 µM)	0
COc1ccc2nc(C)cc(N3CC(CNC(=O)c4ccc(C)cc4)OC3=O)c2c1 (stereo not given)	3.12 (≈ 7.71 µM)	1.6 (≈ 3.95 µM)	3.12 (≈ 7.71 µM)	3.12 (≈ 7.71 µM)	3.12 (≈ 7.71 µM)	100 (≈ 247 µM)	100 (≈ 247 µM)	100 (≈ 247 µM)	0
COc1ccc(C(=O)NCC2CN(c3cc(C)nc4ccc(OC)cc34)C(=O)O2)cc1 (stereo not given)	0.8 (≈ 1.9 µM)	0.4 (≈ 0.949 µM)	0.2 (≈ 0.475 µM)	0.1 (≈ 0.237 µM)	0.2 (≈ 0.475 µM)	5 (≈ 11.9 µM)	5 (≈ 11.9 µM)	10 (≈ 23.7 µM)	85
COc1ccc2nc(C)cc(N3CC(CNC(=O)c4ccc(C(F)(F)F)cc4)OC3=O)c2c1 (stereo not given)	0.8 (≈ 1.74 µM)	0.4 (≈ 0.871 µM)	0.4 (≈ 0.871 µM)	0.8 (≈ 1.74 µM)	0.4 (≈ 0.871 µM)	0.625 (≈ 1.36 µM)	10 (≈ 21.8 µM)	2.5 (≈ 5.44 µM)	90
COc1ccc(C(=O)NCC2CN(c3cc(C)nc4ccc(OC)cc34)C(=O)O2)c(C)c1 (stereo not given)	0.8 (≈ 1.84 µM)	1.6 (≈ 3.67 µM)	3.12 (≈ 7.18 µM)	0.8 (≈ 1.84 µM)	1.6 (≈ 3.67 µM)	1 (≈ 2.3 µM)	100 (≈ 230 µM)	100 (≈ 230 µM)	85
COc1ccc2nc(C)cc(N3CC(CNC(=O)c4ccc(Cl)cc4)OC3=O)c2c1 (stereo not given)	1.6 (≈ 3.76 µM)	3.12 (≈ 7.34 µM)	6.25 (≈ 14.7 µM)	6.25 (≈ 14.7 µM)	3.12 (≈ 7.34 µM)	100 (≈ 235 µM)	100 (≈ 235 µM)	100 (≈ 235 µM)	85
COc1ccc2nc(C)cc(NC(=O)CN3CC(CN(C)C)OC3=O)c2c1 (stereo not given)	0.8 (≈ 2.15 µM)	0.8 (≈ 2.15 µM)	0.2 (≈ 0.537 µM)	0.4 (≈ 1.07 µM)	0.2 (≈ 0.537 µM)	0.625 (≈ 1.68 µM)	2.5 (≈ 6.71 µM)	10 (≈ 26.9 µM)	95
CCN(CC)CC1CN(CC(=O)Nc2cc(C)nc3ccc(OC)cc23)C(=O)O1 (stereo not given)	1.6 (≈ 4 µM)	3.12 (≈ 7.8 µM)	0.4 (≈ 0.999 µM)	0.1 (≈ 0.25 µM)	0.4 (≈ 0.999 µM)	1 (≈ 2.5 µM)	10 (≈ 25 µM)	10 (≈ 25 µM)	90
COc1ccc2nc(C)cc(NC(=O)CN3CC(CN4CCN(C)CC4)OC3=O)c2c1 (stereo not given)	0.8 (≈ 1.87 µM)	0.4 (≈ 0.936 µM)	1.6 (≈ 3.74 µM)	0.1 (≈ 0.234 µM)	0.4 (≈ 0.936 µM)	1 (≈ 2.34 µM)	10 (≈ 23.4 µM)	10 (≈ 23.4 µM)	90
CCN1CCN(CC2CN(CC(=O)Nc3cc(C)nc4ccc(OC)cc34)C(=O)O2)CC1 (stereo not given)	0.8 (≈ 1.81 µM)	0.2 (≈ 0.453 µM)	0.8 (≈ 1.81 µM)	1.6 (≈ 3.62 µM)	1.6 (≈ 3.62 µM)	10 (≈ 22.6 µM)	100 (≈ 226 µM)	100 (≈ 226 µM)	85
COc1ccc2nc(C)cc(NC(=O)CN3CC(CN4CCN(C(C)=O)CC4)OC3=O)c2c1 (stereo not given)	0.8 (≈ 1.76 µM)	0.8 (≈ 1.76 µM)	1.6 (≈ 3.51 µM)	1.6 (≈ 3.51 µM)	1.6 (≈ 3.51 µM)	5 (≈ 11 µM)	100 (≈ 220 µM)	100 (≈ 220 µM)	80
COc1ccc2nc(C)cc(NC(=O)CN3CC(CN4CCN(C(C)C)CC4)OC3=O)c2c1 (stereo not given)	1.6 (≈ 3.51 µM)	1.6 (≈ 3.51 µM)	0.8 (≈ 1.76 µM)	3.12 (≈ 6.86 µM)	0.8 (≈ 1.76 µM)	5 (≈ 11 µM)	100 (≈ 220 µM)	100 (≈ 220 µM)	85
COc1ccc2nc(C)cc(NC(=O)CN3CC(CN4CCN(C(C)(C)C)CC4)OC3=O)c2c1 (stereo not given)	1.6 (≈ 3.41 µM)	0.8 (≈ 1.7 µM)	0.8 (≈ 1.7 µM)	1.6 (≈ 3.41 µM)	1.6 (≈ 3.41 µM)	100 (≈ 213 µM)	100 (≈ 213 µM)	100 (≈ 213 µM)	0
COc1ccc2nc(C)cc(NC(=O)CN3CC(CN4CCOCC4)OC3=O)c2c1 (stereo not given)	0.8 (≈ 1.93 µM)	0.2 (≈ 0.483 µM)	0.4 (≈ 0.965 µM)	0.1 (≈ 0.241 µM)	0.1 (≈ 0.241 µM)	1 (≈ 2.41 µM)	10 (≈ 24.1 µM)	10 (≈ 24.1 µM)	95
COc1ccc2nc(C)cc(NC(=O)CN3CC(CNC4CC4)OC3=O)c2c1 (stereo not given)	1.6 (≈ 4.16 µM)	3.12 (≈ 8.13 µM)	1.6 (≈ 4.16 µM)	> 12.5	> 12.5	10 (≈ 26 µM)	100 (≈ 260 µM)	100 (≈ 260 µM)	90
COc1ccc2nc(C)cc(NC(=O)CN3CC(CN4CCCC4)OC3=O)c2c1 (stereo not given)	6.25 (≈ 15.7 µM)	3.12 (≈ 7.84 µM)	1.6 (≈ 4.02 µM)	> 12.5	> 12.5	100 (≈ 251 µM)	100 (≈ 251 µM)	100 (≈ 251 µM)	0
COc1ccc2nc(C)cc(NC(=O)CN3CC(CN4CCCCC4)OC3=O)c2c1 (stereo not given)	3.12 (≈ 7.58 µM)	6.25 (≈ 15.2 µM)	3.12 (≈ 7.58 µM)	> 12.5	> 12.5	100 (≈ 242 µM)	100 (≈ 242 µM)	100 (≈ 242 µM)	0
COc1ccc2nc(C)cc(NC(=O)CN3CC(CNCC4CCCCC4)OC3=O)c2c1 (stereo not given)	6.25 (≈ 14.2 µM)	1.6 (≈ 3.63 µM)	> 12.5	6.25 (≈ 14.2 µM)	6.25 (≈ 14.2 µM)	100 (≈ 227 µM)	100 (≈ 227 µM)	100 (≈ 227 µM)	0
COc1ccc2nc(C)cc(NC(=O)CN3CC(CN4CCC(C)CC4)OC3=O)c2c1 (stereo not given)	> 12.5	6.25 (≈ 14.7 µM)	> 12.5	6.25 (≈ 14.7 µM)	6.25 (≈ 14.7 µM)	100 (≈ 234 µM)	100 (≈ 234 µM)	100 (≈ 234 µM)	0
COc1ccc2nc(C)cc(NC(=O)CN3CC(CNC4CCCC4)OC3=O)c2c1 (stereo not given)	> 12.5	6.25 (≈ 15.2 µM)	> 12.5	6.25 (≈ 15.2 µM)	> 12.5	100 (≈ 242 µM)	100 (≈ 242 µM)	100 (≈ 242 µM)	0
O=C(O)c1cn(C2CC2)c2cc(N3CCNCC3)c(F)cc2c1=O [CIPROFLOXACIN]	1 (≈ 3.02 µM)		0.4 (≈ 1.21 µM)		0.025 (≈ 0.0754 µM)				
NNC(=O)c1ccncc1 [ISONIAZID]						0.7 (≈ 5.1 µM)	50 (≈ 365 µM)	12.5 (≈ 91.1 µM)	>95
CO[C@H]1/C=C/O[C@@]2(C)Oc3c(C)c(O)c4c(O)c(c(/C=N/N5CCN(C)CC5)c(O)c4c3C2=O)NC(=O)/C(C)=C\C=C\[C@H](C)[C@H](O)[C@@H](C)[C@@H](O)[C@@H](C)[C@H](OC(C)=O)[C@@H]1C [RIFAMPIN]						0.5 (≈ 0.608 µM)	1.5 (≈ 1.82 µM)	1.5 (≈ 1.82 µM)	>95
